# Assay results gathered from unrelated publications.
# Each line is one published result; the experiments were not run side by side.
# Target: Myosin-IIIb (MYO3B, Homo sapiens, UniProt Q8WXR4)
# One construct used (Q8WXR4 1-1341): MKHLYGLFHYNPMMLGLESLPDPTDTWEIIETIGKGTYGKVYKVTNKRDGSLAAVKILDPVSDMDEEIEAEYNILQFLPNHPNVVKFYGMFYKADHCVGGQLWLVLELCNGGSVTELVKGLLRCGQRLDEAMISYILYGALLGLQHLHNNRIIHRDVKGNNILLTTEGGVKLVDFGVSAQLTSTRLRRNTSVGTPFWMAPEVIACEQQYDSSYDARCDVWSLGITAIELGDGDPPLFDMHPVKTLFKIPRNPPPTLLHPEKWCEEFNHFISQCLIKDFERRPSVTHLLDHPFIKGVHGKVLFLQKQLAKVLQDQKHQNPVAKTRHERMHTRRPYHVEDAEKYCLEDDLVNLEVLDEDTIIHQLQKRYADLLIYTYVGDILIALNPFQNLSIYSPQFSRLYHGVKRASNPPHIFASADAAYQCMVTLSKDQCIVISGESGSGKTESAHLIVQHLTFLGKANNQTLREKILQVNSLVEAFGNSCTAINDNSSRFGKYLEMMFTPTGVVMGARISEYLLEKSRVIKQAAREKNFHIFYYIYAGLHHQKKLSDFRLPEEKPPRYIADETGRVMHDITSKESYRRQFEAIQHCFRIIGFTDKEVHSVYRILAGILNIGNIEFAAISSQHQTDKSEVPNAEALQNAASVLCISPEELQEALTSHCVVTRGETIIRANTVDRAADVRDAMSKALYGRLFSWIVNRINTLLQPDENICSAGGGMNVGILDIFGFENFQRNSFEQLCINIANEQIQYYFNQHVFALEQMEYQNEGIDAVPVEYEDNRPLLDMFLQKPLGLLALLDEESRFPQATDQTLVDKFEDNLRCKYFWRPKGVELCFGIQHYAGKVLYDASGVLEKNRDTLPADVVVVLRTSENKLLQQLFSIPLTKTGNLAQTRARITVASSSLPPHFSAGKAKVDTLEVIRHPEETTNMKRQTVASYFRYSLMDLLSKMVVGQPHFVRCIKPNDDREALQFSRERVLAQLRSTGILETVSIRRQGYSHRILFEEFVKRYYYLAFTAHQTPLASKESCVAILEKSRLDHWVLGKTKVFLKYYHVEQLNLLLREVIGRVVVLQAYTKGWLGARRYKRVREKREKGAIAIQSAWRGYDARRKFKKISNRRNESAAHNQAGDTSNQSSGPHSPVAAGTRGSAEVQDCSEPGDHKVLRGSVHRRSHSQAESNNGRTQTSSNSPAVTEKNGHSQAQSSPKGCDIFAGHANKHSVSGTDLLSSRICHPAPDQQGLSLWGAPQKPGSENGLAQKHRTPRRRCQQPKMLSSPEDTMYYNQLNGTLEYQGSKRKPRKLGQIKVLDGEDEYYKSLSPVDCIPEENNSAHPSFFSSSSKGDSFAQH
test,setting,quantity,result,SMILES
"enzyme activity, inhibitor",1 µM,inhibition,-2%,CN1CC(Oc2cnc(C#N)cc2-c2ccn3nc(NC(=O)C4CC4)cc3c2)C1
"enzyme activity, inhibitor",1 µM,remaining activity,116%,COc1cc(Cl)c(C(=O)N[C@@H](CN[C@H]2CC[C@@H](N)CC2)Cc2ccc(C#N)cc2)cc1-c1ccc(CN[C@H](C)c2ccc(C)cc2)o1
"binding, competition with immobilised ligand",1 µM,remaining binding,100%,CSc1cccnc1N1CCN(Cc2nc3ccccc3[nH]2)CC1
"enzyme activity, inhibitor",0.5 µM,remaining activity,96.7%,O=C(O)c1ccc2c3c1cccc3c(=O)n1c3ccccc3nc21
cell-free assay,20 µM,remaining signal,25%,Nc1ncnc2occ(-c3ccc(NC(=O)Nc4cc(C(F)(F)F)ccc4F)cc3)c12
"enzyme activity, inhibitor",0.5 µM,remaining activity,41.3%,CCN(CC)CCNC(=O)c1c(C)[nH]c(/C=C2\C(=O)Nc3ccc(Cl)cc32)c1C
"enzyme activity, inhibitor",1 µM,remaining activity,85.1%,CC(C)(O)[C@H]1CC[C@H](Nc2ccc3ncc(-c4cccc(C(F)(F)F)c4)n3n2)CC1
"binding, competition with immobilised ligand",1 µM,remaining binding,100%,CCC(=N\O)/C(C)=C/c1ccc(F)cc1
cell-free assay,0.5 µM,remaining signal,104%,C[S+]([O-])c1ccc(-c2nc(-c3ccncc3)c(-c3ccc(F)cc3)[nH]2)cc1 (centres unmarked)
"enzyme activity, inhibitor",5 µM,remaining activity,128%,O=C(Nc1cnn(-c2csc(C(=O)NC3COC3)c2)c1)Nc1ccccc1Cl
enzyme activity,23.5 nM,remaining activity,79%,Cc1ccc(C(=O)Nc2ccc(CN3CCN(C)CC3)c(C(F)(F)F)c2)cc1C#Cc1cnc2cccnn12
"binding, competition with immobilised ligand",0.1 µM,remaining binding,100%,Cn1nc(C(=O)NCc2ccc(C(=O)O)cc2)cc1-c1ccc2[nH]ccc2c1
"binding, competition with immobilised ligand",2 µM,inhibition,> 35%,CN1CCN(C(=O)c2ccc3cc(CCNc4ccnc5ccc(C#N)cc45)ccc3c2)CC1
"enzyme activity, inhibitor",10 µM,remaining activity,73.5%,Cc1sc(C(=O)NC2COC2)cc1-n1cc(NC(=O)Nc2c(F)cccc2Cl)cn1
